Assay results collected from several papers.
Lines come from different studies, so protocols differ.
Target: MAP kinase-interacting serine/threonine-protein kinase 2 (MKNK2, Homo sapiens, UniProt Q9HBH9)

CNCc1ccccc1-c1csc([C@@H](C)Nc2nc(C)nc3cc(OC)c(OC)cc23)c1 — remaining binding (cell-free assay, competition with immobilised ligand; 1 µM): 63%
CN(C)c1nccc(-c2cnc3ncccn23)n1 — remaining binding (binding; 1 µM): 46%
CN(C(=O)c1ccccc1)c1cc(N(C)c2ccc3c(c2)CCc2ccc(C(=O)NCCN4CCOCC4)cc2C3=O)ccc1F — remaining binding (cell-free assay, competition with immobilised ligand; 1 µM): 100%
CC1CCCN1c1nccc(-c2cnn3ncccc23)n1 (centres unmarked) — remaining binding (binding; 1 µM): 46%
CC(C)(C)c1ccc(-c2nc(CBr)nn2-c2cccc(O)c2)cc1 — remaining binding (cell-free assay, competition with immobilised ligand; 10 µM): 62%
O=C(c1ccc(Nc2ncc(Cl)c(-c3cc4ccccc4s3)n2)cc1)N1CCC(N2CCCC2)CC1 — remaining binding (binding, competition with immobilised ligand; 1 µM): 6.9%
COc1ccnn2ncc(-c3ccnc(N(C)C)n3)c12 — remaining binding (binding; 1 µM): 78%
C=CC(=O)N1CCC(C(=O)NCC(=O)N2CCN(c3nc(-c4cnc(N)nc4C(F)F)nc(N4CCOCC4)n3)CC2)CC1 — remaining binding (binding, competition with immobilised ligand; 1 µM): 100%
O=C(Nc1c[nH]nc1C(=O)NC1CCNCC1)c1cc(F)cc(F)c1 — remaining binding (binding, competition with immobilised ligand; 1 µM): 100%
C[C@@H](c1ccc(-n2cnc3c(N)ncnc32)cc1)N1CCc2nn(C)c(Cc3ccccc3)c2C1=O — remaining binding (binding, competition with immobilised ligand; 0.1 µM): 62%
CN(c1ccnc(CNc2nc(Nc3ccc4c(c3)CC(=O)N4)ncc2C(F)(F)F)n1)S(C)(=O)=O — remaining binding (cell-free assay, competition with immobilised ligand; 1 µM): 91%
CNC(=O)[C@@H]1CC[C@@H](n2c(-c3ccc4cnccc4c3)nc3ccc(C(=O)NCc4cccc(C(N)=O)c4)cc32)C1 — remaining binding (binding, competition with immobilised ligand; 1 µM): 100%
O=C(NCCCN1CCOCC1)c1ccc(Nc2nccc(-c3cc4ccccc4s3)n2)cc1 — remaining binding (binding, competition with immobilised ligand; 1 µM): 28%
CNC(=O)Nc1ccc2c(c1)[C@@]1(CC2)OC(=O)N(CC(=O)N(Cc2ccc(F)cc2)[C@@H](C)C(F)(F)F)C1=O — remaining binding (cell-free assay, competition with immobilised ligand; 1 µM): 76%
N[C@H]1CCN(c2nccc(-c3cnn4ncccc34)n2)C1 — remaining binding (binding; 1 µM): 21%
FC(F)(F)c1ccc2c(c1)nc(-c1cccnc1)n2C1CC1 — remaining binding (cell-free assay, competition with immobilised ligand; 1 µM): 100%
C[C@@H]1CN(c2ccc3ncc(-c4ccc5[nH]nc(C6CC6)c5c4)n3n2)C[C@H](C)O1 — remaining binding (binding, competition with immobilised ligand; 0.5 µM): 45%
